Hits are enriched below; roughly 4.2% of the tested compounds scored in any of these assays.
CTSL1 counter: cathepsin L1 inhibition, PFM18AAP counter-screen; inhibition, % at 5.96 µM; recombinant F. hepatica cathepsin L1, Z-Leu-Arg-MCA fluorescence; 0.49% of 300,000 active;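 active = inhibition above the mean of all tested compounds plus 3 SD, set per screening campaign, cut at about 17% in these data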;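 also: 0% = plate median of test compound wells and 100% = 1 µM Z-Phe-Ala-diazomethylketone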
AHR activator: activates the human aryl hydrocarbon receptor | 2.5% of 320,000 active | AHR-responsive luciferase reporter cells, luminescence | P35869 | activation, % at 5 µM; in the data active = activation above about 47%;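 also: 0% = vehicle wells and 100% = reference agonist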
Target sequence (P35869 whole entry, looked up): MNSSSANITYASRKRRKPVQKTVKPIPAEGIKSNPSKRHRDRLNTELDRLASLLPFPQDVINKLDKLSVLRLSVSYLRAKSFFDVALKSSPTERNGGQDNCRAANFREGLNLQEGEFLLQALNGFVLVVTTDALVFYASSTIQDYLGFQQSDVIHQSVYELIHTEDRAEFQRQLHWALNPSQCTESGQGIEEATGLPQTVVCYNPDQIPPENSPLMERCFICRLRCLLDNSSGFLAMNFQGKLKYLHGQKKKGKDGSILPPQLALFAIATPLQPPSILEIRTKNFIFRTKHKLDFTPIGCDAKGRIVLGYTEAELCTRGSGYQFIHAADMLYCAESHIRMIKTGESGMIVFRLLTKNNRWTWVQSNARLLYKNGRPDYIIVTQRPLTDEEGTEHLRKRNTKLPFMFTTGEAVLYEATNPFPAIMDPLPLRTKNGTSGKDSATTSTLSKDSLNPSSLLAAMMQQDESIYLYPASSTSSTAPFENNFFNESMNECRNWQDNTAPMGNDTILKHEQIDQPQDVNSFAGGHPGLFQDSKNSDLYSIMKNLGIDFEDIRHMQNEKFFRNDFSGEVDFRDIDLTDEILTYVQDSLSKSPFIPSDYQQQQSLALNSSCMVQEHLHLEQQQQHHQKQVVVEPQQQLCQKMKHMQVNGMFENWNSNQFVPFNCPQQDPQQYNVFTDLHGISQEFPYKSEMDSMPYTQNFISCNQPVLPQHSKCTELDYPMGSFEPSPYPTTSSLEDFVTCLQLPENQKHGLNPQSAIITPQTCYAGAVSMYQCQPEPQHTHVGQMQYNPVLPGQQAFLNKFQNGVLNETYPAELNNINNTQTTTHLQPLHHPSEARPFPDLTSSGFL
M18AAP inhibitor: blocks P. falciparum M18 aspartyl aminopeptidase; inhibition, % at 7.35 µM; 1.2% of 290,000 active; recombinant PfM18AAP, H-Glu-NHMec fluorogenic cleavage;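 active = inhibition above the campaign mean inhibition over all tested compounds plus 3 SD, cut at about 28% in these data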;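 also: 0% = plate median of test compound wells and 100% = 2 mM ZnCl2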
SENP1 FRET inh: SENP1 (human) catalytic domain inhibition | AID 624204 | Q9P0U3 | recombinant SENP1 catalytic domain, CyPet-SUMO1-YPet FRET cleavage | inhibition, % at 10 µM | 0.21% of 360,000 active;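 active = inhibition at least 30% at 10 µM, raw YFP signal under a set limit, fluorescence ratio 0.5 to 1.5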;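 also: 0% = enzyme with DMSO and 100% = no enzyme wells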
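Assay system: hSENP1 catalytic domain, recombinant. Amount: SENP1 enzyme, 20 pM final. Schedule: 50 min reaction, RT, dark. Technique: FRET, CFP and YFP emission. Control set: no-enzyme wells low, DMSO-plus-enzyme wells high control.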
FXN GAA850 act: activators of GAA850 frataxin (FXN) promoter. HEK293 lucGAA850 FXN promoter luciferase reporter, 24 h; percent of 10 µM SAHA response. activation, % at 6 µM. 0.56% of 360,000 active;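 active = activation above the average of all compounds screened plus 3 SD, cutoff fixed separately per campaign, cut at about 7.5% in these data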;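 also: 0% = DMSO wells and 100% = 10 µM SAHA wells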
HDAC3 inhib: inhibitors of human histone deacetylase 3 | recombinant HDAC3, fluorogenic peptide/trypsin coupled, fluorescence | inhibition, % at 8.3 µM | AID 2718 | 0.15% of 320,000 active; in the data active = inhibition above about 26%, passing the limit was not always enough; inconclusive = no clear call, values can overlap the other calls
GAA30 counter: counter-screen for GAA850 frataxin promoter activators: GAA30 promoter activation | activation, % at 6 µM | AID 588350 | 66% of 1,900 active | HEK293 lucGAA30 FXN promoter luciferase, 24 h; DMSO = 0%, 5 µM ipriflavone = 100% | shares compounds with FXN GAA850 act;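 active = mean activation above the mean of solvent-only control wells plus 3 SD, cut at about 22% in these data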;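 also: counterscreen of GAA850 promoter hits where activity marks nonselective or luminescence artifacts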
FXN GAA850 conf: GAA850 FXN promoter activation confirmation; 86% of 1,900 active; shares compounds with FXN GAA850 act; HEK293 lucGAA850 FXN promoter luciferase reporter, 24 h; 100% = activation by SAHA; activation, % at 6 µM;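 active = mean activation above a set limit taken from the primary screen, cut at about 8% in these data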;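 also: 0% = DMSO wells and 100% = 10 µM SAHA wells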
Active calls of the source: *; ? = inconclusive; nt = no result given; ! = not active in a repeat.

SMILES	CTSL1 counter	AHR activator	M18AAP inhibitor	SENP1 FRET inh	FXN GAA850 act	HDAC3 inhib	GAA30 counter	FXN GAA850 conf
CC(C)Oc1ccc(S(=O)(=O)N2CCCCC2)cc1NC(=O)C1CSC2(C)CCC(=O)N12 (centres undefined)	3	-1	nt	-1	5	nt	nt	nt
COc1ccc(-c2cc(C(F)(F)F)nc(S(=O)(=O)CCCC(=O)Nc3cccnc3Cl)n2)cc1OC	nt	nt	-4	-3	8.7*	nt	54*	52*
CCOCc1c(C(=O)Nc2ccccc2N2CCN(C)CC2)oc2ccccc12	nt	nt	nt	0	1	nt	nt	nt
Cc1ccnc(SCc2nc3ccccc3s2)n1	-7	18	3	-3	8.3*	-3	104*	31*
O=C(C=Cc1ccccc1)CC(c1ccccc1)N1CCOCC1 (centres undefined)	nt	nt	nt	1	7.8*	nt	36*	40*
Cc1ccc(C(=O)NNC(=S)NC(=O)COc2ccccc2)cc1	0	-7	9	1	-1	nt	nt	nt
CC(C)[C@H](NC(=O)c1cccc(S(=O)(=O)N2CCOCC2)c1)C(=O)OCC(=O)Nc1cccc(Br)c1	nt	nt	nt	1	1	nt	nt	nt
O=C(O)c1ccc(N/N=C/C(Br)=C/c2ccccc2)cc1	6	7	1	-33	10.0*	8	82*	36*
Cn1c(=O)cc(OCCCC(=O)NCc2ccccn2)c2ccccc21	-1	1	2	-1	3	0	nt	nt
Cc1cc(C)n2cc(CSc3nc4ccccc4s3)nc2n1	-2	26	7	3	7.7*	nt	98*	30*
CC(C)(C)n1nnnc1C(c1cccnc1)N(Cc1ccccc1)Cc1ccco1 (centres undefined)	4	1	-2	3	7.9*	1	11	9.0*
COC(=O)c1cc(NC(=O)COC(=O)C2COc3ccccc3O2)cc(C(=O)OC)c1 (centres undefined)	nt	0	nt	1	-1	2	nt	nt
COC(=O)c1ccc(CSC(=N)N)o1	0	2	4	0	8.5*	2	31*	13*
COc1c(C)cc(C(O)c2ncc(-c3ccccc3)[nH]2)cc1C (centres undefined)	nt	nt	nt	2	1	nt	nt	nt
CC1(C)c2[nH]c3ccccc3c2C[C@@H]2C(=O)N(Cc3ccco3)C(=O)N21	1	0	nt	-44	2	8	nt	nt
CC(/C=N/NC(=O)NC1CCCCC1)=C\c1ccccc1	5	6	2	0	3	12	nt	nt
Nc1nc(-c2ccccc2)nc2nonc12	nt	nt	nt	2	1	nt	nt	nt
N#C/C(=C\c1cccc(Oc2ccc(C(F)(F)F)cc2[N+](=O)[O-])c1)c1nc2ccccc2[nH]1	4	10	-2	-1	8.0*	-12	23*	7.9*
CC(=O)Nc1ccc(NC(=O)c2c(-c3ccccc3Cl)noc2C)cc1	-1	-1	3	1	1	-5	nt	nt
Cc1ccnc(NC(=O)CCCOc2cc(=O)n(C)c3ccccc23)c1	-4	22	-8	-1	8.8*!	7	68*	61*
O=C(N/N=C/C(Br)=C/c1ccccc1)C1CC1	-1	32	11	-3	8.2*	3	81*	31*
CCCn1cnc2c(SCc3ccc(Cl)cc3)nc(N)nc21	nt	nt	nt	1	9.8*	nt	45*	25*
COc1cccc(C(=O)Nc2cc3c(cc2Cl)OCCCO3)c1	3	1	2	2	7.9*	1	101*	32*
Cc1ccc2oc(-c3ccc(C)c(NC(=S)NC(=O)c4cccs4)c3)nc2c1	-2	2	-11	1	8.6*	-2	96*	19*
CCOC(=O)[C@H]1[C@H]2COc3ccc(Br)cc3[C@@H]2N2C(=O)c3c(C)cc(C)cc3NC(=O)[C@@]12C	nt	3	nt	-1	14*	7	28*	19*
SMILES	CTSL1 counter	AHR activator	M18AAP inhibitor	SENP1 FRET inh	FXN GAA850 act	HDAC3 inhib	GAA30 counter	FXN GAA850 conf
COc1ccc(-c2nc(Cn3c(SCc4cccc(F)c4)nc4ccncc43)c(C)o2)cc1OC	-4	27	-5	0	12*	-1	19	4
COc1ccc(CN2CCC2(C)C(=O)NCc2ccc3c(c2)OCO3)c2ccccc12 (centres undefined)	nt	nt	nt	-1	4	nt	nt	nt
O=C(NCCc1ccccc1)c1ccc(-c2cccnc2)c2ccoc12	nt	nt	nt	-2	3	nt	nt	nt
CC(C)(O)C#Cc1ccc(CN2CCCC(CNC(=O)c3ccco3)C2)cc1 (centres undefined)	0	-2	4	-1	1	-2	nt	nt
Cc1ccc(OCCCCNC(C)c2ccccc2)c(C)c1 (centres undefined)	-6	3	4	1	7.7*	-3	24*	8.8*
NCC(c1ccco1)c1c[nH]c2ccccc12 (centres undefined)	nt	nt	8	-13	-1	-1	nt	nt
COc1cc2c(cc1OC)-c1nnc(-c3cccs3)n1C(C)(C)C2	2	11	2	-2	13*	-6	8	8.2*
COc1cccc(CN(Cc2ccco2)C(c2ccc(F)cc2)c2nnnn2C(C)(C)C)c1 (centres undefined)	1	0	-2	1	1	6	nt	nt
CCOC(=O)C1=C(COC(=O)/C=C/c2ccccc2Cl)NC(=O)NC1C (centres undefined)	-7	2	0	1	8.0*	4	49*	19*
OCCCCCN=c1cc(-c2ccccc2)oc2ccc(Cl)cc12	8	6	0	-1	-2	10	nt	nt
S=C(Nc1ccc(Cl)cc1)c1nc2ccccc2[nH]1	1	37	2	3	7.8*	3	113*	33*
O=C(NN=C1CCCC1)c1cccs1	3	17	-17	-1	4	-8	nt	nt
O=C(CSc1nc2ccccc2c(=O)n1CCCO)Nc1ccc2c(c1)OCCO2	nt	nt	nt	1	1	nt	nt	nt
COc1ccc(NC(=O)c2sc(SC)nc2N)cc1	3	19	-7	0	6	5	nt	nt
COC(=O)[C@]12CCCCC=C1N(CCc1ccc(OC)c(OC)c1)C(=O)[C@H](CC(=O)N1CCN(C(=O)c3ccco3)CC1)C2	nt	nt	nt	0	nt	nt	nt	nt
O=[N+]([O-])c1ccc(S(=O)(=O)c2cccc(C(F)(F)F)c2)nc1	-2	-1	nt	2	14*	-6	-113	-34
CCOc1ccc(NC(=O)Cc2ccccc2)cc1	-1	19	-1	0	8.4*	1	82*	31*
Nc1n[nH]c(N)c1N=Nc1ccc(Cl)cc1	4	-1	11	3	8.7*	4	71*	15*

Assay outcomes deposited in PubChem by several laboratories.
